Drawing on PubChem BioAssay, this text covers GFP response vs DMSO, GFP response relative to DMSO and GFP response, % of DMSO for nine compounds.

A short description of experiment [1]: hit retest on RPL19A-GFP reporter strain – cell-based, S. cerevisiae, flow cytometry, cherry picks, mother/daughter gates, confirmation (AID 2270;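 active = GFP response below 50% of the DMSO control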). To be noted: 3 h, at 10 µM, stronger effect = lower value, 100 = same GFP as DMSO wells. (In general: In flow cytometry, cells or beads pass a laser one at a time.)
Experiment [2] can be described thus: yeast TOR pathway reporter LAP4-GFP change – cell-based, cherry picks, flow cytometry, mother/daughter gates, confirmation (AID 2271;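 active = GFP response above 150% of the DMSO control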;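 also: ratio of sample to DMSO plate mean so 100% equals DMSO level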). To be noted: S. cerevisiae LAP4-GFP strain, 3 h, at 10 µM, stronger effect = higher value, 100 means same as DMSO control. The method, boiled down: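 Test system: GFP-fusion yeast strain. Medium: synthetic complete (SC) yeast growth medium. Timing: 3 h treatment at 30 °C with rotation. Measured by: GFP by flow cytometry. Control set: positive rapamycin (400 ng/mL), negative DMSO.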

The nature of experiment [3]: TOR pathway reporter MEP2-GFP, retest of hits – S. cerevisiae, flow cytometry GFP, cherry picks, confirmation (AID 2272;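 active = GFP response above 150% of the DMSO control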;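 also: ratio of well signal to plate DMSO mean so 100% equals DMSO level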). To be noted: S. cerevisiae MEP2-GFP strain, 3 h, at 10 µM, stronger effect = higher value.
Experiment [4] is described as follows: yeast AGP1-GFP fluorescence change, single-dose – cell-based, flow cytometry, S. cerevisiae, cherry picks, confirmation (AID 2273).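 Also: median GFP channel fluorescence over the whole cell population gate.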 To be noted: S. cerevisiae AGP1-GFP strain, 3 h, at 10 µM.
Experiment [5] in a line: TOR pathway CIT2 reporter hit retest – S. cerevisiae, GFP fusion, cherry picks, mother/daughter gates, confirmation (AID 2274). To be noted: S. cerevisiae CIT2-GFP strain, flow cytometry, 3 h, at 10 µM, stronger effect = higher value.
Setting [6] is: measured here: daughter cell gate.
Where [7] appears, read: measured here: mother cell gate.
The mark [8] stands for this setting: measured here: daughter cell gate response.
[9] abbreviates: measured here: mother cell gate response.

Calls of active or inactive are those of the source.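 The calls were made as follows, unless noted: active = GFP response above 150% of the DMSO level; inconclusive = fewer than 70 events counted for a yeast strain; inactive = the rest.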

As for `CCOc1ccc(S(=O)(=O)N2CCc3ccccc3C2)cc1`, the GFP response vs DMSO in experiment [1] is 99.7% (inactive); in experiment [1] (setting [6]), 97.8%; in experiment [1] (setting [7]), 100%; in experiment [3], 97.5% (inactive). Further, the figures for the GFP response relative to DMSO in experiment [2], in experiment [2] (setting [8]) and in experiment [2] (setting [9]) were 101% (inactive), 95% and 102%, respectively. Also, the GFP response, % of DMSO is 96.2% (inactive) in experiment [4], 92.1% (inactive) in experiment [5], 92.7% in experiment [5] (setting [6]) and 91% in experiment [5] (setting [7]).
As for `CN(C)c1ccc(N=Cc2nc(-c3ccccc3)oc2OC(=O)c2cccc(Br)c2)cc1`, the GFP response vs DMSO in experiment [1] is 96.2% (inactive); in experiment [1] (setting [6]), 90.4%; in experiment [1] (setting [7]) it was 89.1%; in experiment [3], 94.4% (inactive). Moreover, the GFP response relative to DMSO in experiment [2] is 93.7% (inactive); in experiment [2] (setting [8]), 84.2%; in experiment [2] (setting [9]) it was 93%. For the same compound, the GFP response, % of DMSO in experiment [4] was 98.1% (inactive); in experiment [5] it was 92.2% (inactive).
For the compound `CCn1c(=O)c(C(=O)Nc2ccccc2C)c(O)c2ccccc21`, the GFP response vs DMSO is 97.8% (inactive) in experiment [1], 98.1% in experiment [1] (setting [6]), 97.9% in experiment [1] (setting [7]) and 105% (inactive) in experiment [3]. The GFP response relative to DMSO was 102% (inactive) in experiment [2], 102% in experiment [2] (setting [8]) and 99.3% in experiment [2] (setting [9]). The GFP response, % of DMSO in experiment [4] was 96% (inactive); in experiment [5] it was 96.9% (inactive); in experiment [5] (setting [6]), 99.1%; in experiment [5] (setting [7]), 96.1%.
In the case of `CN(C)c1ccc(N=Cc2nc(-c3ccccc3)oc2OC(=O)c2cccc(Cl)c2)cc1`, the GFP response vs DMSO in experiment [1] is 101% (inactive); in experiment [1] (setting [6]) it was 99.2%; in experiment [1] (setting [7]) it was 101%; in experiment [3], 100% (inactive). Further, the GFP response relative to DMSO is 97.4% (inactive) in experiment [2], 97.2% in experiment [2] (setting [8]) and 99.3% in experiment [2] (setting [9]). Also, the GFP response, % of DMSO in experiment [4] is 98.7% (inactive); in experiment [5], 102% (inactive); in experiment [5] (setting [6]) it was 99.7%; in experiment [5] (setting [7]), 102%.
As to `O=C(/C=C/c1ccc(O)cc1)c1ccc(O)cc1O`, the GFP response vs DMSO in experiment [1] was 93.7% (inactive); in experiment [1] (setting [6]) it was 92.9%; in experiment [1] (setting [7]), 94.6%; in experiment [3], 102% (inactive). Further, the results for the GFP response relative to DMSO in experiment [2], in experiment [2] (setting [8]) and in experiment [2] (setting [9]) were 96.7% (inactive), 97.6% and 96.1%, respectively. Further, the GFP response, % of DMSO is 109% (inactive) in experiment [4], 103% (inactive) in experiment [5], 103% in experiment [5] (setting [6]) and 102% in experiment [5] (setting [7]).
Consider `CCCn1c(=N)c(C(=O)NC2CCCC2)cc2c(=O)n3cccc(C)c3nc21`, for which the GFP response vs DMSO in experiment [1] was 100% (inactive); in experiment [1] (setting [6]), 85.2%; in experiment [1] (setting [7]), 78%; in experiment [3], 104% (inactive). Besides, the GFP response relative to DMSO in experiment [2] was 96.2% (inactive); in experiment [2] (setting [8]) it was 100%; in experiment [2] (setting [9]), 99.3%. Also, the GFP response, % of DMSO in experiment [4] and in experiment [5] was 104% (inactive) in each case.
For `CCn1cc(/C=C/c2cc[n+](C)cc2)c2ccccc21`, the GFP response vs DMSO in experiment [1] was 105% (inactive); in experiment [1] (setting [6]), 101%; in experiment [1] (setting [7]), 107%; in experiment [3], 154% (inactive). Moreover, the GFP response relative to DMSO in experiment [2] is 117% (inactive); in experiment [2] (setting [8]) it was 119%; in experiment [2] (setting [9]), 117%. Besides, the GFP response, % of DMSO in experiment [4] is 108% (inactive).
In the case of `N#C/C(=C\c1ccc(N2CCOCC2)o1)c1ccccc1`, the GFP response vs DMSO was 98.2% (inactive) in experiment [1], 97.3% in experiment [1] (setting [6]), 98.5% in experiment [1] (setting [7]) and 104% (inactive) in experiment [3]. For the same compound, the results for the GFP response relative to DMSO in experiment [2], in experiment [2] (setting [8]) and in experiment [2] (setting [9]) were 102% (inactive), 102% and 103%, respectively. Further, the GFP response, % of DMSO in experiment [4] was 93.8% (inactive); in experiment [5] it was 104% (inactive); in experiment [5] (setting [6]) it was 104%; in experiment [5] (setting [7]), 103%.
For the compound `CCc1ccc2c(c1)C1(NN=C(c3ccccc3)S1)C(=O)N2` (configuration not stated), the GFP response vs DMSO in experiment [1] was 101% (inactive); in experiment [1] (setting [6]) it was 99.1%; in experiment [1] (setting [7]) it was 97.7%; in experiment [3] it was 114% (inactive). In addition, the GFP response relative to DMSO is 133% (inactive) in experiment [2], 125% in experiment [2] (setting [8]) and 140% in experiment [2] (setting [9]). For the same compound, the GFP response, % of DMSO in experiment [4] is 102% (inactive); in experiment [5] it was 94.4% (inactive); in experiment [5] (setting [6]), 99.2%; in experiment [5] (setting [7]), 89.5%.
